Assay results reported in ChEMBL document CHEMBL1687745 (Antimicrob Agents Chemother, 2009).
Values after ≈ are worked out from the molar mass of the structure shown. Active and inactive are the calls of the source. The rule behind the calls is not given here.

Experiments:
Yersinia pestis = experiment: Antimicrobial activity against Yersinia pestis by broth microdilution method; type: functional
Enterococcus faecium = experiment: Antimicrobial activity against vancomycin-resistant Enterococcus faecium B42762 by broth microdilution method; type: functional
Enterococcus faecalis [1] = experiment: Antimicrobial activity against vancomycin-resistant Enterococcus faecalis ATCC 51575 by broth microdilution method; type: functional
Escherichia coli = experiment: Antimicrobial activity against Escherichia coli J53 clinical isolate by broth microdilution method; type: functional
Brevibacillus brevis = experiment: Antimicrobial activity against Bacillus brevis clinical isolate by broth microdilution method; type: functional
Outline: (§1)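 Broth microdilution. Log-phase cultures (5 × 10^5 CFU/ml) seeded in 96-well plates with compound from 0 to 20 µM or 1% DMSO control. Incubated at 37°C for 16 to 20 h. Growth read as absorbance at 600 nm.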

Burkholderia mallei = experiment: Antimicrobial activity against Burkholderia mallei ATCC 23344 by broth microdilution method; type: functional
Burkholderia cepacia = experiment: Antimicrobial activity against Burkholderia cepacia clinical isolate by broth microdilution method; type: functional; outline: as §1
Bacillus pumilus = experiment: Antimicrobial activity against Bacillus pumilus clinical isolate by broth microdilution method; type: functional; outline: as §1
Klebsiella pneumoniae = experiment: Antimicrobial activity against Klebsiella pneumoniae 5657 by broth microdilution method; type: functional; outline: as §1
Enterococcus faecalis [2] = experiment: Antimicrobial activity against Enterococcus faecalis 29212 clinical isolate by broth microdilution method; type: functional
Bacillus anthracis [3] = experiment: Antimicrobial activity against Bacillus anthracis Sterne spores by broth microdilution method; type: functional
Bacillus anthracis [4] = experiment: Antimicrobial activity against Bacillus anthracis Sterne vegetative cells by broth microdilution method; type: functional
HeLa = experiment: Effect on cell membrane integrity in human HeLa cells assessed as lactate dehydrogenase release at 32 times MIC against Staphylococcus aureus by CytoTox ONE homogenous membrane integrity assay; type: cell-based
Outline: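 Confluent HeLa cells in DMEM treated for 1 h with a range of compound concentrations, 1% DMSO final. […] LDH activity in the supernatant measured by a membrane-integrity kit.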

Bacillus anthracis [5] = experiment: Antimicrobial activity against Bacillus anthracis Ames by broth microdilution method in presence of 10% fetal calf serum; type: functional
Staphylococcus aureus [6] = experiment: Antimicrobial activity against Staphylococcus aureus ATCC 25923 by broth microdilution method; type: functional; outline: as §1
Staphylococcus aureus [7] = experiment: Antimicrobial activity against methicillin-resistant Staphylococcus aureus 1094 by broth microdilution method; type: functional
Bacillus subtilis [8] = experiment: Antimicrobial activity against Bacillus subtilis clinical isolate by broth microdilution method; type: functional
[9] = tested on: Mycolicibacterium smegmatis; experiment: Antimicrobial activity against Mycobacterium smegmatis 19420 by broth microdilution method; type: functional; outline: as §1
[10] = tested on: Burkholderia pseudomallei; experiment: Antimicrobial activity against Burkholderia pseudomallei DD503 by broth microdilution method; type: functional
Bacillus anthracis [11] = experiment: microbe, parasite or virus in culture; details: Ames
Bacillus anthracis [12] = experiment: Antimicrobial activity against Bacillus anthracis Vollum clinical isolate by broth microdilution method; type: functional
Bacillus anthracis [13] = experiment: Protection against Bacillus anthracis Sterne spores induced cell death in mouse J774A1 cells assessed as live viable cells at 10 uM by Sytox green dye staining assay relative to untreated control; type: functional, J774.A1
Bacillus subtilis [14] = experiment: Inhibition of DNA synthesis in Bacillus subtilis BD54 at 5 X MIC by [3H]thymidine incorporation assay; type: functional, organism-based
Outline: (§2)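 Precursors were [methyl-3H]thymidine (DNA), [5-3H]uridine (RNA), L-[4,5-3H]leucine (protein) and N-acetyl-D-[1-3H]glucosamine (cell wall). Samples taken over time, precipitated with equal volume of ice-cold 20% TCA, filtered on glass fibre, and counted. cpm plotted against time.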

[15] = tested on: Burkholderia thailandensis; experiment: Antimicrobial activity against Burkholderia thailandensis by broth microdilution method; type: functional
Bacillus anthracis [16] = experiment: Inhibition of spore germination in Bacillus anthracis Sterne spores at MIC after 4 hrs; type: functional, organism-based
Staphylococcus aureus [17] = experiment: Antimicrobial activity against Staphylococcus aureus by broth microdilution method; type: functional; outline: as §1
Enterococcus faecalis [18] = experiment: Antimicrobial activity against Enterococcus faecalis clinical isolate by broth microdilution method; type: functional; outline: as §1
Bacillus anthracis [19] = experiment: Protection against Bacillus anthracis Sterne spores induced cell death in mouse J774A1 cells assessed as dead cells at 10 uM by Sytox green dye staining assay relative to untreated control; type: functional, J774.A1
Pseudomonas aeruginosa = experiment: Antimicrobial activity against Pseudomonas aeruginosa PAO1 by broth microdilution method; type: functional; outline: as §1
[20] = Cytotoxicity against human HeLa cells after 3 days by MTS assay in presence of 10% fetal calf serum; type: cell-based
Bacillus licheniformis = experiment: Antimicrobial activity against Bacillus licheniformis clinical isolate by broth microdilution method; type: functional
Staphylococcus aureus [21] = experiment: Antimicrobial activity against methicillin-resistant Staphylococcus aureus clinical isolate by broth microdilution method; type: functional
Bacillus subtilis [22] = experiment: Inhibition of cell wall synthesis in Bacillus subtilis BD54 at 5 X MIC by N-acetyl-D-[1-3H] glucosamine incorporation assay; type: functional; outline: as §2
Priestia megaterium = experiment: Antimicrobial activity against Bacillus megaterium clinical isolate by broth microdilution method; type: functional
Bacillus subtilis [23] = experiment: Inhibition of RNA synthesis in Bacillus subtilis BD54 at 5 X MIC by [5-3H]uridine incorporation assay; type: functional; outline: as §2
[24] = tested on: Mycolicibacterium smegmatis; experiment: Antimicrobial activity against Mycobacterium smegmatis 35798 by broth microdilution method; type: functional; outline: as §1
Bacillus anthracis [25] = experiment: microbe, parasite or virus in culture; details: Ames; remark: listed apart in the source
[26] = tested on: Mycolicibacterium smegmatis; experiment: Antimicrobial activity against Mycobacterium smegmatis 700009 by broth microdilution method; type: functional; outline: as §1
Bacillus subtilis [27] = experiment: Disruption of bacterial membrane permeability in Bacillus subtilis BD54 using DiSC3 fluorescent dye staining based fluorimetric assay; type: functional, organism-based
Outline: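 B. subtilis BD54 was grown in LB to OD600 0.4–0.5, washed and resuspended to OD600 0.1 in 5 mM HEPES pH 7.4 with 20 mM glucose. Cells were loaded with 1 µM DiSC3(5) for 10 min at room temperature, then 100 mM KCl was added. […] Fluorescence (ex 622/em 670 nm) was read after 5 min in eight wells per condition. DNP at 200 µg/ml served as positive control.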

Staphylococcus aureus [28] = experiment: Antibacterial activity against Staphylococcus aureus Smith infected in Swiss Webster mouse assessed as assessed as protection against microbe-induced mortality at 10 mg/kg, iv administered as single dose 15 mins post bacterial challenge measured 48 hrs post infection; type: functional
Outline: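 Swiss Webster mice (n = 10/group) were challenged i.p. with 8.3 × 10^8 CFU. After 15 min they received a single i.v. dose in 10% dimethyl acetamide–5% dextrose in water (pH 4.0), alongside vehicle and daptomycin (10 mg/kg) controls. Survival was followed for 48 h.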

c1cc2cc(-c3ccc4cc(C5=NCCN5)[nH]c4c3)[nH]c2cc1C1=NCCN1
MIC (Yersinia pestis): 7.4 µg/mL (≈ 20.1 µM)
MIC (Enterococcus faecium): 0.2 µg/mL (≈ 0.543 µM)
MIC (Enterococcus faecalis [1]): 0.5 µg/mL (≈ 1.36 µM)
MIC (Escherichia coli): 1.1 µg/mL (≈ 2.99 µM)
MIC (Brevibacillus brevis): 0.3 µg/mL (≈ 0.814 µM)
MIC (Burkholderia mallei): 1.8 µg/mL (≈ 4.89 µM)
MIC (Burkholderia cepacia): 4.4 µg/mL (≈ 11.9 µM)
MIC (Bacillus pumilus): 0.1 µg/mL (≈ 0.271 µM)
MIC (Klebsiella pneumoniae): 0.4 µg/mL (≈ 1.09 µM)
MIC (Enterococcus faecalis [2]): 0.3 µg/mL (≈ 0.814 µM)
MIC (Bacillus anthracis [3]): 0.6 µg/mL (≈ 1.63 µM)
MIC (Bacillus anthracis [4]): 1.1 µg/mL (≈ 2.99 µM)
Activity (HeLa): Non-toxic
MIC (Bacillus anthracis [5]): 0.3 µg/mL
MIC (Staphylococcus aureus [6]): 0.3 µg/mL (≈ 0.814 µM)
MIC (Staphylococcus aureus [7]): 0.3 µg/mL (≈ 0.814 µM)
MIC (Bacillus subtilis [8]): 0.6 µg/mL (≈ 1.63 µM)
MIC [9]: 0.2 µg/mL (≈ 0.543 µM)
MIC [10]: 1.8 µg/mL (≈ 4.89 µM)
MBC (Bacillus anthracis [11]): 0.5 µg/mL (≈ 1.36 µM)
MIC (Bacillus anthracis [11]): 0.3 µg/mL (≈ 0.814 µM)
MBC (Bacillus anthracis [12]): 1.1 µg/mL (≈ 2.99 µM)
MIC (Bacillus anthracis [12]): 0.6 µg/mL (≈ 1.63 µM)
Activity (Bacillus anthracis [13]): 89%
inhibition (Bacillus subtilis [14]): Active
MIC [15]: 18 µg/mL (≈ 48.9 µM)
inhibition (Bacillus anthracis [16]): inactive
MIC (Staphylococcus aureus [17]): 1.1 µg/mL (≈ 2.99 µM)
MIC (Enterococcus faecalis [18]): 2.2 µg/mL (≈ 5.97 µM)
Activity (Bacillus anthracis [19]): 11%
MIC (Pseudomonas aeruginosa): 25 µg/mL (≈ 67.9 µM)
CC50 at 72 h [20]: 33 µg/mL
MIC (Bacillus licheniformis): 2.2 µg/mL (≈ 5.97 µM)
MIC (Staphylococcus aureus [21]): 2.2 µg/mL (≈ 5.97 µM)
inhibition (INH) (Bacillus subtilis [22]): 40%
MIC (Priestia megaterium): 0.6 µg/mL (≈ 1.63 µM)
inhibition (INH) (Bacillus subtilis [23]): 40%
MIC [24]: < 0.1 µg/mL
MBC (Bacillus anthracis [25]): 2.2 µg/mL (≈ 5.97 µM)
MIC (Bacillus anthracis [25]): 1.1 µg/mL (≈ 2.99 µM)
MIC [26]: 0.3 µg/mL (≈ 0.814 µM)

O=[N+]([O-])c1ccc(O)c([N+](=O)[O-])c1
Activity (Bacillus subtilis [27]): Active

CCCCCCCCCC(=O)N[C@@H](Cc1c[nH]c2ccccc12)C(=O)N[C@H](CC(N)=O)C(=O)N[C@@H](CC(=O)O)C(=O)N[C@@H]1C(=O)NCC(=O)N[C@@H](CCCN)C(=O)N[C@@H](CC(=O)O)C(=O)N[C@H](C)C(=O)N[C@@H](CC(=O)O)C(=O)NCC(=O)N[C@H](CO)C(=O)N[C@@H]([C@H](C)CC(=O)O)C(=O)N[C@@H](CC(=O)c2ccccc2N)C(=O)O[C@@H]1C
survival at 10 mg/kg (Staphylococcus aureus [28]): 80%
